Most compounds without a hit are left out; they make up all but 3.8% or so of the library.
HSF-1 act = increases HSF-1 driven luciferase reporter signal. NIH3T3-HGL HSF-1 luciferase reporter, MG132, 8 h; 100% = twice DMSO control signal. activation, % at 9 µM. actives 1.7% (n = 300,000);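 active = mean replicate activation of at least 50% with a set share of replicates each reaching 50%; inconclusive = only one of those two conditions met; inactive = mean below 50% and too few replicates reaching it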
HSP90 inh = HSP90 refolding inhibition in rabbit reticulocyte lysate | inhibition, % at 5.6 µM | luciferase refolding luminescence, 3 h | AID 1789 | actives 0.91% (n = 290,000);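 active = inhibition above the screen-wide mean plus 3 SD, computed separately per campaign, cut at about 16% in these data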;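 also: inhibitors lower the luminescence because luciferase stays unfolded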
HSF1 inh = HSF1 inhibition; NIH3T3-HGL HSE-luciferase, MG132-induced, luminescence 8 h; hits give low values; activity change, negative = inhibition, % at 7.5 µM (by protocol); actives 0.77% (n = 300,000); AID 2098;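 active = more than half of replicate wells show activity change below -50%, luminescence cut by over half; inconclusive = some wells, but at most half, below -50%; inactive = no replicate well below -50%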;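 also: luciferase reports HSF-1 transcriptional activity via heat shock element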
Hep lipid drop = hepatic lipid droplet formation modulation; AML12 mouse hepatocytes, oleate lipid droplets, BODIPY imaging; inhibition, % at 6.5 µM; actives 0.4% (n = 240,000); AID 1656;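 active = lipid droplet intensity inhibited by at least 50%, with more than 500 cells counted; inconclusive = wells with under 300 cells, treated as cytotoxic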
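Assay system: AML12 hepatocytes (mouse); Probe or stimulus: oleic acid at 100 µM to induce lipid droplet formation; Dosing: compound at 6.5 µM only; Schedule: compound with oleate, overnight; Detection: fluorescence imaging, 20x objective, two fields per well; Measure: % inhibition of lipid droplet signal.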
HCV NS3 hel inh = blocks Hepatitis C virus NS3 helicase unwinding; inhibition, % at 10.9 µM; AID 1800; NS3 helicase DNA unwinding, Cy5 molecular beacon fluorescence; actives 0.56% (n = 290,000);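 active = inhibition above the mean of all tested compounds plus 3 SD, set per campaign, cut at about 35% in these data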
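System: NS3 helicase fragment of HCV / Schedule: 1 h at 25 °C / Control set: DMSO alone as 0% and 110 µM thioflavine S as 100% / Reagent: Cy5/quencher beacon DNA duplex and ATP to start / Technique: Cy5 fluorescence / Replication: singlicate / Evaluation: % inhibition of end-to-start signal ratio versus controls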
HSP90 confirm = confirmation of HSP90 inhibitors; shares compounds with HSP90 inh; rabbit reticulocyte lysate, luciferase refolding luminescence, 3 h; inhibition, % at 5.9 µM; actives 64% (n = 2,300); in the data active = inhibition above about 18%
luciferase ctr = blocks native firefly luciferase in HSP90 counter-screen | AID 1847 | actives 48% (n = 2,300) | inhibition, % at 5.9 µM | shares compounds with HSP90 inh | purified native firefly luciferase, luminescence;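 active = inhibition above the mean inhibition of all tested sample wells plus 3 SD, cut at about 10% in these data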
Target sequence (P08659 whole entry, looked up): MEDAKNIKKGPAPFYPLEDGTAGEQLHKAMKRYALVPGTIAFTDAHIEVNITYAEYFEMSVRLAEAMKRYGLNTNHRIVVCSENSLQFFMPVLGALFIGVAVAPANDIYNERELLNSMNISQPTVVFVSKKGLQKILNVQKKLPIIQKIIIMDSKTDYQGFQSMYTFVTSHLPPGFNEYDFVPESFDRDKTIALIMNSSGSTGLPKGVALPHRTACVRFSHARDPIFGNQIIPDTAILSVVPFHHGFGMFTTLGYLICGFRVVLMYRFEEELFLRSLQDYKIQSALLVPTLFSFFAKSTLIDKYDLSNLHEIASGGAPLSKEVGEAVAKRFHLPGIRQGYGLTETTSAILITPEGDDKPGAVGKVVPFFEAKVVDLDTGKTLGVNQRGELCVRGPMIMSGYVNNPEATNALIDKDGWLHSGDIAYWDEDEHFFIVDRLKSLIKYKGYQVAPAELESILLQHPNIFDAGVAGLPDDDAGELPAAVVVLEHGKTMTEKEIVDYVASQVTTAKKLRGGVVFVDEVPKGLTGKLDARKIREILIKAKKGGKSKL
Each line names hits and unclear results; the compound was inactive in the other large screens (follow-up assays come after a bar, where shown).

CCn1ncc([N+](=O)[O-])c1C(=O)n1nc(C)cc1C	none
CCCCCCOC(=O)C1=C(C)NC(=O)NC1c1ccc(O)cc1 (centres undefined)	none (no result: Hep lipid drop)
Cc1cc(C(=O)O)ccc1N/C=C1\CCCC(C)C1=O (centres undefined)	HSP90 inh 34 | HSP90 confirm 70 | luciferase ctr 32
Cc1ccc(NC(=O)N2CCc3ccccc32)cc1C	HSF-1 act 51.3, HSP90 inh 18.4 | HSP90 confirm 37.1 | luciferase ctr 16.6
O=C(CCCCCn1c(=S)[nH]c2cc3c(cc2c1=O)OCO3)N1CCN(Cc2ccccc2)CC1	none (no result: HSF-1 act, HSF1 inh)
COc1ccc(C(=O)Nc2ccc(C)cn2)c(OC)c1	HSP90 inh 88 | HSP90 confirm 88 | luciferase ctr 82
COC(=O)C1CCN(C(=O)c2ccc3nc(-c4cccc(OC)c4)oc3c2)CC1	HSP90 inh 51 | HSP90 confirm 63 | luciferase ctr inactive
Cc1c(C)c2ccc(OCc3ccc(C(=O)O)o3)c(C)c2oc1=O	HSP90 inh 75.4 (no result: Hep lipid drop) | HSP90 confirm 86.8 | luciferase ctr 44.9
COc1ccc(CC(=O)Oc2cc(C)ccc2C)cc1	HSP90 inh 17 | HSP90 confirm inactive | luciferase ctr inactive
O=C(N/N=C\c1ccc(-c2ccccc2[N+](=O)[O-])o1)C1COc2cc3ccccc3cc2O1 (centres undefined)	HSP90 inh 22.0 (no result: Hep lipid drop) | HSP90 confirm inactive | luciferase ctr inactive
Cc1ccc(-c2cc3c(nn2)-c2ccccc2C3=O)cc1	HSP90 inh 28 | HSP90 confirm 75 | luciferase ctr 89
Cc1noc(C)c1CSc1ccccc1C(=O)N(C)CC(=O)Nc1cccc(F)c1	none (no result: HSP90 inh, Hep lipid drop, HCV NS3 hel inh)
CCOC(=O)c1cn2nc(Oc3ccccc3)ccc2n1	none
O=C1COc2ccc3ccccc3c21	HSP90 inh 25 | HSP90 confirm inactive | luciferase ctr inactive
CC1N(C(=O)N2CCOCC2)CCN1S(=O)(=O)c1ccc(Cl)cc1 (centres undefined)	none
CC(/C=C1\SC(=S)N(CC(=O)O)C1=O)=C\c1ccccc1	none
CN(C)c1ccc(-c2nc3ccccc3c(=O)[nH]2)cc1	HSP90 inh 34 | HSP90 confirm 68 | luciferase ctr 53
O=C(NCCc1nnc2ccc(NCc3ccc(Cl)cc3)nn12)c1ccccc1	HSP90 inh 20 | HSP90 confirm inactive | luciferase ctr inactive
CCOC(=O)CON1C(=O)c2ccccc2C1=O	HSP90 inh 26 | HSP90 confirm inactive | luciferase ctr inactive
COc1ccccc1N(Cc1ccccc1)S(=O)(=O)c1cccc(C(=O)Nc2cc(C)ccn2)c1	HSP90 inh 38 | HSP90 confirm 58 | luciferase ctr 41
COc1ccc(S(=O)(=O)N(NC2=NS(=O)(=O)c3ccccc32)C(=O)C(C)C)cc1	none
COCCCN=Cc1c(C)[nH]n(-c2ccc(Br)c(C)c2)c1=O	HSP90 inh 18 | HSP90 confirm 42 | luciferase ctr 38
CCCC(=O)Nc1ccc(Cl)c(-c2nc3ncccc3o2)c1	HSP90 inh 23 | HSP90 confirm inactive | luciferase ctr inactive
CC(C)(C)N(CC(=O)NC1CCCCC1)C(=O)CS(=O)CC(=O)Nc1ccc(F)cc1 (centres undefined)	none
COc1ccc(-n2c(C)cc(/C=N/Nc3nnc(C)n3N)c2C)cc1	HSP90 inh 74.5 | HSP90 confirm inactive | luciferase ctr inactive
O=c1oc(Nc2cccc(F)c2)nc2ccccc12	HSP90 inh 17.5 (no result: Hep lipid drop) | HSP90 confirm inactive | luciferase ctr inactive
CN(C)C(=O)Cn1cc(S(=O)(=O)Cc2ccccc2)c2ccccc21	none
Cc1ccc(C(=O)Nc2ccc3c(c2)OCCO3)cc1	HSP90 inh 58 | HSP90 confirm 75 | luciferase ctr 63
COc1ccc(-c2nc3c(n2O)CCc2c-3no[n+]2[O-])cc1	HSP90 inh 37 | HSP90 confirm inactive | luciferase ctr inactive
COc1ccc(OC)c(-n2c(SCC(=O)Nc3cccc(S(N)(=O)=O)c3)nc3ccccc3c2=O)c1	none
O=C(COC(=O)c1ccc(N2CCCC2=O)cc1)NCc1ccco1	none (no result: Hep lipid drop)
Cc1ccc(C(=O)Nc2ccc3c(c2)CCC3)cc1	HSP90 inh 25 | HSP90 confirm 71 | luciferase ctr 67
Cc1cc(C(=O)Nc2ccc(N3CCCCC3)cc2)no1	HSP90 inh 23.9 | HSP90 confirm 49.7 | luciferase ctr 36.3
CCOc1ccc(C(=O)Nc2ccc(NC(=O)c3ccco3)c(Cl)c2)cc1Cl	none
NC(=S)N/N=C/c1cn(-c2ccccc2)nc1-c1cccnc1	HSP90 inh 30 | HSP90 confirm inactive | luciferase ctr inactive
CC(C)(C)OC(=O)n1cc(C(=O)c2ccccc2O)cn1	none
CC1=CC(C)(C)Nc2ccc(OC(=O)c3ccco3)cc21	HSP90 inh 17 (no result: Hep lipid drop) | HSP90 confirm 32 | luciferase ctr inactive
O=C(Nc1ccc([N+](=O)[O-])cn1)c1cccnc1	none
Cc1cc(/C=N/NC(=O)c2cccc(F)c2)c(C)n1-c1ccccc1	HSP90 inh 24.8 | HSP90 confirm 48.4 | luciferase ctr 46.6
C/C(=N/NC(=O)CN1CCN(Cc2ccccc2Cl)CC1)c1cccs1	none
Cc1cc(C)c2c(N)c(C(=O)Nc3nccs3)sc2n1	HSP90 inh 30 (no result: Hep lipid drop) | HSP90 confirm 62 | luciferase ctr 51
O=C(CN1C(=O)c2ccccc2S1(=O)=O)c1ccc2c(c1)OCCCO2	HSP90 inh 80, HSF1 inh -88 | HSP90 confirm 82 | luciferase ctr inactive
CC(=O)c1ccccc1OCCCN1CCCCC1	HSP90 inh 28 (no result: Hep lipid drop) | HSP90 confirm inactive | luciferase ctr inactive
O=C(Nc1cccnc1)c1ccc([N+](=O)[O-])o1	none
COc1ccc(NC(=O)c2ccc3c(c2)OCO3)cc1	HSP90 inh 19 | HSP90 confirm 27 | luciferase ctr 14
O=C(CSc1ccc2nnc(-c3ccc(F)cc3)n2n1)NCC1CCCO1 (centres undefined)	none (no result: Hep lipid drop)
Cc1cccc(/C=N/Nc2ccc3ccccc3n2)c1	HSP90 inh 65.7 | HSP90 confirm 84.6 | luciferase ctr 84.3
Cc1ccccc1NC(=O)N1CCC(NC(=O)C2CCCCC2)CC1	none
COCCNC(=O)C(=O)N/N=C(\C)CC(=O)Nc1cccnc1	none
Cc1ccccc1C(=O)NC(=S)Nc1ccccc1C(=O)O	none
C=C(C)COc1ccc2c(CC)cc(=O)oc2c1	none
O=[N+]([O-])c1ccc(Sc2cccc3cccnc23)c([N+](=O)[O-])c1	none
COc1ccc(S(=O)(=O)N2CCOC2CNC(=O)C(=O)NCCc2ccccc2)cc1 (centres undefined)	none
Cc1ccc(-n2cc(C(=O)c3ccccc3O)cn2)cc1	HSP90 inh 31.1, HSF1 inh -77.0 (no result: Hep lipid drop) | HSP90 confirm 61.3 | luciferase ctr 48.2
COc1ccccc1C(=O)O/N=C(\N)c1ccccn1	HSP90 inh 28 | HSP90 confirm inactive | luciferase ctr inactive
c1ccc2c(-c3c[nH]c4ccccc34)c3ccccc3nc2c1	none (no result: Hep lipid drop)
